For series [1], the system named is orthotopic 4T1 breast tumors. The experiment in a line: Tumor treatment study, orthotopic 4T1 breast tumors. In kind it is in vivo, mouse. The note with it: DOX 3 mg/kg + 4 µmol/kg iNGR i.v. every other day.
A further series relates to 4T1 tumors. The settings on record: no penetrating peptide; cited from earlier work.
In the next series the test system is tumors. The note with it: cited from earlier work.
The target of the next series is NRP-1 (Homo sapiens, UniProt O14786). The experiment in a line: Dose-dependent binding of phage to purified NRP-1. The note with it: phage-displayed peptide, Fig. 1E; for Phage binding to immobilized NRP-1: anti-T7 phage antibody / HRP detection. Put shortly:
(§1)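 Peptide-displaying T7 phage was added over a range of phage amounts to purified NRP-1 or NRP-2 protein. Bound phage was detected with a rabbit anti-T7 phage antibody followed by an HRP-labeled goat anti-rabbit secondary antibody.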

The target in the next series is T1, NRP-2 (Homo sapiens, UniProt O60462).
T1 sequence (O60462 21-931): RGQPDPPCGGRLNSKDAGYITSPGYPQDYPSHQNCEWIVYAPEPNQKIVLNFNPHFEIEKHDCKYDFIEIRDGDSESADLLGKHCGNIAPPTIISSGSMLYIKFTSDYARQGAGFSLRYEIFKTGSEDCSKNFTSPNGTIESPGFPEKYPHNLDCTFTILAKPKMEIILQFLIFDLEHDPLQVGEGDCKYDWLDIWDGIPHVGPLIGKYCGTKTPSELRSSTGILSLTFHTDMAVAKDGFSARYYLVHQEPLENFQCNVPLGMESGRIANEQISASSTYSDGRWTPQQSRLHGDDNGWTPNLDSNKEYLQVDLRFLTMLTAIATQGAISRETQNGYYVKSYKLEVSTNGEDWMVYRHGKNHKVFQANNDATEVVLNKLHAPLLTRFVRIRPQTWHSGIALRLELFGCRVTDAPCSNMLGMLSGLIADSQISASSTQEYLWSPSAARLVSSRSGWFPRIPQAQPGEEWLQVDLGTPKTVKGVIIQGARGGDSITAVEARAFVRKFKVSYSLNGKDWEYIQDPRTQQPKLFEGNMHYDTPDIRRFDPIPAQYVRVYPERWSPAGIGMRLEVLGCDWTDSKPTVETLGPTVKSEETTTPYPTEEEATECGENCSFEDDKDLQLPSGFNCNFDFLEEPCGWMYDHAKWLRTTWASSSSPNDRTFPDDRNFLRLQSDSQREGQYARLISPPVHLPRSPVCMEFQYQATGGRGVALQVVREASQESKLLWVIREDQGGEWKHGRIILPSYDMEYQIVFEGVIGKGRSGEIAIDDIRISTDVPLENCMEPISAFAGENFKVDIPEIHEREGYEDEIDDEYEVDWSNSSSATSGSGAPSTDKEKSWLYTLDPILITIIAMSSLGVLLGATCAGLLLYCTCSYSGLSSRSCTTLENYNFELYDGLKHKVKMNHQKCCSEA
The experiment in a line: Dose-dependent binding of phage to purified NRP-2. The settings on record: phage-displayed peptide, Fig. 1F; for Phage binding to immobilized NRP-2: anti-T7 phage antibody / HRP detection. The method, boiled down: as §1

A further series relates to HUVECs. The experiment in a line: Mass spectrometry of peptide inside HUVECs after incubation with FAM-peptide. It is filed as cell-based, human. The note with it: Fig. S4.

NRP-1, sequence (O14786 22-923): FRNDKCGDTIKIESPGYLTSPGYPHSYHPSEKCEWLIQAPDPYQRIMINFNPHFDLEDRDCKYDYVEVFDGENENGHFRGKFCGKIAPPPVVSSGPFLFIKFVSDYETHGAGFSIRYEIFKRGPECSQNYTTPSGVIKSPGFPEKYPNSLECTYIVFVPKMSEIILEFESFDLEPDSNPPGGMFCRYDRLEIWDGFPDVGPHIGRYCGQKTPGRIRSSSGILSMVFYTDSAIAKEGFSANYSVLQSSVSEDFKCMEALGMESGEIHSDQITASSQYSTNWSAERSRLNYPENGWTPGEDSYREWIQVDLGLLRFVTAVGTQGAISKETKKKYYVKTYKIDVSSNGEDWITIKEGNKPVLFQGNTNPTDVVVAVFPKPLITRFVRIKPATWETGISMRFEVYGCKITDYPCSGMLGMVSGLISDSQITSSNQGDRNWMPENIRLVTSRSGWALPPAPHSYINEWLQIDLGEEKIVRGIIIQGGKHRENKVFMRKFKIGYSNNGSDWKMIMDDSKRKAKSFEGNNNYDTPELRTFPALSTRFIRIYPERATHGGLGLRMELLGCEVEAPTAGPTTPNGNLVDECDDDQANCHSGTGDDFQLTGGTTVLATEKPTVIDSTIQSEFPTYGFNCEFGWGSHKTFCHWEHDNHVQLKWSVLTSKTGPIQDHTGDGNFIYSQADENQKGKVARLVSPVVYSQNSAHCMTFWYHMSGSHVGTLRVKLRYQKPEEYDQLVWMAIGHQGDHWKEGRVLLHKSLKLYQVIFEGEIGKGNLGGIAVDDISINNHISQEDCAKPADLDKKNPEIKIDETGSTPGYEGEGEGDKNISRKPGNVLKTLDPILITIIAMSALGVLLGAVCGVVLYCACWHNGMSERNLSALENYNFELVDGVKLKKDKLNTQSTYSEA

Turning to `COc1cccc2c1C(=O)c1c(O)c3c(c(O)c1C2=O)C[C@@](O)(C(=O)CO)C[C@@H]3O[C@H]1C[C@H](N)[C@H](O)[C@H](C)O1` [Doxorubicin, doxorubicin], the “Efficacy of doxorubicin given together with iNGR” value in series [1] was “significantly more efficacious than the drug alone”.
For the molecule CGKRK, the “Tumor homing and extravasation of NWs coated with the peptide” value in the series on 4T1 tumors is “brings the NWs to tumor vessels, but does not trigger extravasation”.
Take CGNKRTRGC [LyP-1]: the Tumor penetration entry in the series on tumors was “penetrates into tumors through the CendR/NRP mechanism”.
Turning to CRGDK [iRGDt], the “Phage binding to immobilized NRP-1” value at NRP-1 is on record as “bound to the NRPs”. Moreover, the “Phage binding to immobilized NRP-2” value on NRP-2 was “bound to the NRPs”.
Take CRNGR [iNGRt]: at NRP-1, the “Phage binding to immobilized NRP-1” value is reported as “bound to the NRPs” and the “Affinity for NRP-1 compared with iRGDt” value is listed as “higher affinity”. Also, at NRP-2, the “Phage binding to immobilized NRP-2” value is listed as “bound to the NRPs” and the “Affinity for NRP-2 compared with iRGDt” value is listed as “higher affinity”.
With FAM-CNGRC, in the series on HUVECs, the “Peptide present inside HUVECs after incubation with FAM-peptide” value is given as “did not penetrate into the cells”.

Values taken from paper PMC3548935 (Cancer research, 2012).
